From the RNAGym collection of RNA variant scans (doi:10.1126/science.aae0568) come the findings set out here.

B1: tRNA (parent)
chain: GUUCCGUUGGCGUAAUGGUAACGCGUCUCCCUCCUAAGGAGAAGACUGCGGGUUCGAGUCCCGUACGGAACG

This sample holds only a part of the variants without activity.

The data set covers variants of B1. The data set can be described thus: yeast fitness relative to wild type (ratio to wild type); higher = fitter; tRNA-Arg(CCU), competitive growth, 37 C, YPD. The essentials: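 For this measurement, the tRNA-Arg(CCU) gene was varied by chemical synthesis at a 3% per-site mutation rate across 69 sites, and each variant was placed at the native genomic locus in Saccharomyces cerevisiae. The pooled strains went through a 24-hour competition in YPD at 37°C in six parallel replicates, with amplicons from start and end populations read by 100-nucleotide paired-end sequencing. Darwinian fitness relative to wild type followed from the change in each genotype's frequency. Genotypes needed ≥ 100 starting reads, and estimates < 0.5 were set to 0.5.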
Turning to GUUCCGUUGGCGUAAUGGUAACGCGUCUCCCUCCUAACGAGAAGACUGCGGGUGCGAGUACCGUACGGAACG, the yeast fitness stood at 0.589.

As to GUUCCGUUGGCGUAAUGGUAACGCGUCUCCCUCCUAACGAGAAGACUGCGGGUUCGAGUCCCGAACGACACG, the yeast fitness was at most 0.5. In the case of GUUCCGUUGGCGUAAUGGUAACGCGUCUCCCUCCUAACGAGAAGACUGCGGGUACGAGUCCCGUACGGAACG it was 0.615; in that of GUUCCGUUGGCGUAAUGGUAACGCGUCUCCCUCCUAAGAAGAAGACUGCGGGUUCGUGUCCCGUACCGAACG, 0.555; in that of GUUCCGUUGGCGUAAUGGUAACGCGUCUCCCUCCUAAGAAGAAGACUGCGGGUUCGAGUCCCGUCCGGAACG, 0.837.

Turning to GUUCCGUUGGCGUAAUGGUAACGCGUCUCCCUCCUAAGAAGAAGACUGCGGGUUCGAGUCCCGUGCGGAACG, the yeast fitness worked out at 0.985. In the case of GUUCCGUUGGCGUAAUGGUAACGCGUCUCCCUCCUAAGAAGAAAACUGCAGGUUCGAGUCCCGUACGGAACG it was 0.607; in that of GUUCCGUUGGCGUAAUGGUAACGCGUCUCCCUCCUAAUGAGAAGACUGCGGGUUCGAGUCCCGUACCGAACG, 0.772; in that of GUUCCGUUGGCGUAAUGGUAACGCGUCUCCCUCCUAAGAAGAAGACUGUGGGUUCGUGUCCCGUACGGAACG, 0.562. In the case of GUUCCGUUGGCGUAAUGGUAACGCGUCUCCCUCCUAAGAAGAAGACUGGGGGUUCGAGUCCCGUACGGUACG it was at most 0.5; in that of GUUCCGUUGGCGUAAUGGUAACGCGUCUCCCUCCUAAGAAGAAGACUGCGGGUUCGAGUGCCGUACGGAGCG, at most 0.5; in that of GUUCCGUUGGCGUAAUGGUAACGCGUCUCCCUCCUAAGAAGAAGACUGCGGGUUCGAGUCCCGUACGGACCG, 1.04. The value for GUUCCGUUGGCGUAAUGGUAACGCGUCUCCCUCCUAACGAGAAGACUGCAGGUUCGAGUCCCGUACGGAACG was 0.734; that for GUUCCGUUGGCGUAAUGGUAACGCGUCUCCCUCCUAAGAAGAUGACUGCGGGUUCGAGUCCCGUACGGAACG was 0.811; that for GUUCCGUUGGCGUAAUGGUAACGCGUCUCCCUCCUAAGAAGAAGACUGCGGGUUUGAGUCACGUACGGAACG was at most 0.5. As to GUUCCGUUGGCGUAAUGGUAACGCGUCUCCCUCCUAAGAAGAUGAUUGCGGGUUCGAGUCCCGUACGGAACG, the yeast fitness stood at 0.574.

Consider GUUCCGUUGGCGUAAUGGUAACGCGUCUCCCUCCUAAGAAGAAGACUGUGGGUUCGAGUCCUGUACGGAACG, for which the yeast fitness was determined as 0.664.

On to GUUCCGUUGGCGUAAUGGUAACGCGUCUCCCUCCUAAGAAGAAGACUGCGGGUUUGAGUCCCGUACGGAACG, for which the yeast fitness worked out at 0.873. The value for GUUCCGUUGGCGUAAUGGUAACGCGUCUCCCUCCUAAGAAGAAGACUGCGGGUUAGAGUCCCGUACGGAACG was 0.696; that for GUUCCGUUGGCGUAAUGGUAACGCGUCUCCCUCCUAAGAAGAAGACUGCGGGUUGGAGUCCCGUACGGAACG was 0.726. In the case of GUUCCGUUGGCGUAAUGGUAACGCGUCUCCCUCCUAAGAAGAAGACUGAGGAUUCGAGUCCCAUACGGACCG it was at most 0.5; in that of GUUCCGUUGGCGUAAUGGUAACGCGUCUCCCUCCUAAGAAGAAGACUGCGGGUUCGAGUCCGGUACGGAACG, 0.752. The value for GUUCCGUUGGCGUAAUGGUAACGCGUCUCCCUCCUAACGAGAAGACUGCGGGUUCAAGUCCCGUACGGAACG was 0.789; that for GUUCCGUUGGCGUAAUGGUAACGCGUCUCCCUCCUAAGAAGGAGACUGCGGGUUCGAGUCCCGUACGGAACG was 0.811. For GUUCCGUUGGCGUAAUGGUAACGCGUCUCCCUCCUAAGAAGCAGACUGCGGGUUCGAGUCCCGUACGGAACG, the yeast fitness worked out at 0.646. The value for GUUCCGUUGGCGUAAUGGUAACGCGUCUCCCUCCUAAGAAGAAGACUGCGGGUUCGAGUCUCGUACGGAACG was 0.866; that for GUUCCGUUGGCGUAAUGGUAACGCGUCUCCCUCCUAAGAAGAAGACUGCGGGUUCGAGUCACGUACGGAACG was 0.789; that for GUUCCGUUGGCGUAAUGGUAACGCGUCUCCCUCCUAAGAAGAAGACUGCGGGUUCGAGUGCCGUACGGAACG was 0.666. As for GUUCCGUUGGCGUAAUGGUAACGCGUCUCCCUCCUAACGAGAAGACUGCGGGUUCGAGUCCCGUACCGAACG, the yeast fitness stood at 0.748. The value for GUUCCGUUGGCGUAAUGGUAACGCGUCUCCCUCCUAACGACAAGACUGCUGGUUCGAGUCCCGUGCGGAACG was at most 0.5; that for GUUCCGUUGGCGUAAUGGUAACGCGUCUCCCUCCUAAGAAGAAGAAUGCGGGUUCGAGUCCCGUACGGAACG was 1.01.

Turning to GUUCCGUUGGCGUAAUGGUAACGCGUCUCCCUCCUAACGAGAAGACUGCGGGUUCGACUCCCGUACGGUACG, the yeast fitness is 0.714. For the variant GUUCCGUUGGCGUAAUGGUAACGCGUCUCCCUCCUAACGAGAAGACUGCGGGUUCGAGUCCCGUACGCAACG, the yeast fitness was determined as 0.819. The value for GUUCCGUUGGCGUAAUGGUAACGCGUCUCCCUCCUAACGAGAAGACUGCGGGUUCAAAUCCCGUCCGGAACG was at most 0.5; that for GUUCCGUUGGCGUAAUGGUAACGCGUCUCCCUCCUAACGAGAAGACUGCGGGUACGAGGCCCGUCCGGAACG was 0.692.

Consider GUUCCGUUGGCGUAAUGGUAACGCGUCUCCCUCCUAACGAGAAGACUGCGGGUUCAAAUCCCGUACGGAACG, for which the yeast fitness was 0.609. Take GUUCCGUUGGCGUAAUGGUAACGCGUCUCCCUCCUAAGAAGAAGACUGCGGGUUGAAGUCCCGUACGGUGCG: the yeast fitness was at most 0.5.
